According to ChEMBL document CHEMBL5058577, “EUbOPEN Chemogenomics Library 2 (Multiplex)” (2022):

Test system: HEK-293T
Assay: Multiplex assay against HEK293T
Format: toxicity, cell-based
Conditions: human
Method in brief: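 Live cells were stained at seeding with Hoechst33342, BioTracker Green Microtubule Cytoskeleton Dye, MitoTracker Red and Annexin V Alexa Fluor 680. Following compound addition, they were imaged on a CQ1 microscope at 37°C and 5% CO2 and gated by CellPathfinder machine learning into Hoechst high-intensity objects or normal cells, with normal cells split into healthy, pyknosed or fragmented nuclei and pyknosed cells into mitotic or apoptotic. Tubulin, mitochondrial-mass and membrane-permeability phenotypes are per cents of healthy-nucleus cells.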

[1] = 12 h, 1 µM, compound concentration 1 uM, replicate 1
[2] = 12 h, 1 µM, compound concentration 1 uM, replicate 2
[3] = 12 h, 10 µM, compound concentration 10 uM, replicate 1
[4] = 12 h, 10 µM, compound concentration 10 uM, replicate 2
[5] = 24 h, 1 µM, compound concentration 1 uM, replicate 1
[6] = 24 h, 1 µM, compound concentration 1 uM, replicate 2
[7] = 24 h, 10 µM, compound concentration 10 uM, replicate 1
[8] = 24 h, 10 µM, compound concentration 10 uM, replicate 2
[9] = 48 h, 1 µM, compound concentration 1 uM, replicate 1
[10] = 48 h, 1 µM, compound concentration 1 uM, replicate 2
[11] = 48 h, 10 µM, compound concentration 10 uM, replicate 1
[12] = 48 h, 10 µM, compound concentration 10 uM, replicate 2

CC1(COc2ccc3c(c2)ncn3-c2ccc3cccc(N4CCC(N)CC4)c3n2)COC1 [CRENOLANIB]
Population Apoptotic (%) [1]: 58%
Population Fragmented Nuclei (%) [1]: 14%
Population Healthy Nuclei (%) [1]: 79%
Population Hoechst High Intensity Objects (%) [1]: 3%
Population Membrane Permeable-Phenotype (%) [1]: 2%
Population Mitochondria Different-Phenotype (%) [1]: 23%
Population Mitotic Cells (%) [1]: 41%
Population Normal (%) [1]: 96%
Population Pyknosed Nuclei (%) [1]: 6%
Population Tubulin-Different-Phenotype (%) [1]: 46%
Total Cell Count [1]: 412
Population Apoptotic (%) [2]: 34%
Population Fragmented Nuclei (%) [2]: 10%
Population Healthy Nuclei (%) [2]: 80%
Population Hoechst High Intensity Objects (%) [2]: 6%
Population Membrane Permeable-Phenotype (%) [2]: 1%
Population Mitochondria Different-Phenotype (%) [2]: 51%
Population Mitotic Cells (%) [2]: 65%
Population Normal (%) [2]: 93%
Population Pyknosed Nuclei (%) [2]: 8%
Population Tubulin-Different-Phenotype (%) [2]: 51%
Total Cell Count [2]: 332
Population Apoptotic (%) [3]: 69%
Population Fragmented Nuclei (%) [3]: 67%
Population Healthy Nuclei (%) [3]: 13%
Population Hoechst High Intensity Objects (%) [3]: 67%
Population Membrane Permeable-Phenotype (%) [3]: 0%
Population Mitochondria Different-Phenotype (%) [3]: 84%
Population Mitotic Cells (%) [3]: 30%
Population Normal (%) [3]: 32%
Population Pyknosed Nuclei (%) [3]: 18%
Population Tubulin-Different-Phenotype (%) [3]: 68%
Total Cell Count [3]: 423
Population Apoptotic (%) [4]: 55%
Population Fragmented Nuclei (%) [4]: 64%
Population Healthy Nuclei (%) [4]: 17%
Population Hoechst High Intensity Objects (%) [4]: 69%
Population Mitochondria Different-Phenotype (%) [4]: 90%
Population Mitotic Cells (%) [4]: 45%
Population Normal (%) [4]: 30%
Population Pyknosed Nuclei (%) [4]: 17%
Population Tubulin-Different-Phenotype (%) [4]: 50%
Total Cell Count [4]: 376
Population Apoptotic (%) [5]: 29%
Population Fragmented Nuclei (%) [5]: 20%
Population Healthy Nuclei (%) [5]: 66%
Population Hoechst High Intensity Objects (%) [5]: 2%
Population Membrane Permeable-Phenotype (%) [5]: 2%
Population Mitochondria Different-Phenotype (%) [5]: 22%
Population Mitotic Cells (%) [5]: 70%
Population Normal (%) [5]: 97%
Population Pyknosed Nuclei (%) [5]: 12%
Population Tubulin-Different-Phenotype (%) [5]: 23%
Total Cell Count [5]: 547
Population Apoptotic (%) [6]: 45%
Population Fragmented Nuclei (%) [6]: 15%
Population Healthy Nuclei (%) [6]: 73%
Population Hoechst High Intensity Objects (%) [6]: 6%
Population Membrane Permeable-Phenotype (%) [6]: 1%
Population Mitochondria Different-Phenotype (%) [6]: 33%
Population Mitotic Cells (%) [6]: 54%
Population Normal (%) [6]: 93%
Population Pyknosed Nuclei (%) [6]: 11%
Population Tubulin-Different-Phenotype (%) [6]: 35%
Total Cell Count [6]: 415
Population Apoptotic (%) [7]: 72%
Population Fragmented Nuclei (%) [7]: 60%
Population Healthy Nuclei (%) [7]: 16%
Population Hoechst High Intensity Objects (%) [7]: 56%
Population Membrane Permeable-Phenotype (%) [7]: 0%
Population Mitochondria Different-Phenotype (%) [7]: 89%
Population Mitotic Cells (%) [7]: 27%
Population Normal (%) [7]: 43%
Population Pyknosed Nuclei (%) [7]: 23%
Population Tubulin-Different-Phenotype (%) [7]: 92%
Total Cell Count [7]: 394
Population Fragmented Nuclei (%) [8]: 69%
Population Healthy Nuclei (%) [8]: 15%
Population Hoechst High Intensity Objects (%) [8]: 63%
Population Mitochondria Different-Phenotype (%) [8]: 94%
Population Normal (%) [8]: 36%
Population Pyknosed Nuclei (%) [8]: 14%
Population Tubulin-Different-Phenotype (%) [8]: 73%
Total Cell Count [8]: 334
Population Apoptotic (%) [9]: 29%
Population Fragmented Nuclei (%) [9]: 19%
Population Healthy Nuclei (%) [9]: 72%
Population Hoechst High Intensity Objects (%) [9]: 1%
Population Membrane Permeable-Phenotype (%) [9]: 1%
Population Mitochondria Different-Phenotype (%) [9]: 17%
Population Mitotic Cells (%) [9]: 70%
Population Normal (%) [9]: 98%
Population Pyknosed Nuclei (%) [9]: 7%
Population Tubulin-Different-Phenotype (%) [9]: 10%
Total Cell Count [9]: 844
Population Apoptotic (%) [10]: 47%
Population Fragmented Nuclei (%) [10]: 23%
Population Healthy Nuclei (%) [10]: 70%
Population Mitochondria Different-Phenotype (%) [10]: 21%
Population Mitotic Cells (%) [10]: 52%
Population Pyknosed Nuclei (%) [10]: 6%
Population Tubulin-Different-Phenotype (%) [10]: 14%
Total Cell Count [10]: 639
Population Apoptotic (%) [11]: 86%
Population Fragmented Nuclei (%) [11]: 51%
Population Healthy Nuclei (%) [11]: 17%
Population Hoechst High Intensity Objects (%) [11]: 41%
Population Membrane Permeable-Phenotype (%) [11]: 0%
Population Mitochondria Different-Phenotype (%) [11]: 97%
Population Mitotic Cells (%) [11]: 13%
Population Normal (%) [11]: 59%
Population Pyknosed Nuclei (%) [11]: 30%
Population Tubulin-Different-Phenotype (%) [11]: 95%
Total Cell Count [11]: 400
Population Apoptotic (%) [12]: 84%
Population Fragmented Nuclei (%) [12]: 47%
Population Healthy Nuclei (%) [12]: 22%
Population Hoechst High Intensity Objects (%) [12]: 49%
Population Mitochondria Different-Phenotype (%) [12]: 96%
Population Mitotic Cells (%) [12]: 15%
Population Normal (%) [12]: 50%
Population Tubulin-Different-Phenotype (%) [12]: 96%
Total Cell Count [12]: 298
